pIC50: −log10 of the molar value.
What was measured:
Format in all cases: functional
[1] = test system: Mus musculus; assay: Antitumor activity against L1210/ara-C leukemia in mice (Percent increase in life span.) at the dose of 80 mg/kg
Outline: (§1)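 Same protocol as the L1210 assay, but with 10^5 kinase-deficient L1210/ara-C cells inoculated ip into male B6D2F1J mice (groups of 5–9) on day 0. Treatment begins day 1, qd×5 or q4d(2,6). %ILS = (T/C − 1)×100 using median survival times of treated and control groups. Body weight recorded days 1 and 7.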

[2] = test system: Mus musculus; assay: Antitumor activity against L1210/ara-C leukemia in mice (Average 7-day weight change) at the dose of 80 mg/kg
Outline: (§2)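 Male B6D2F1J mice, groups of 5–9, inoculated ip with 10^5 L1210/ara-C cells on day 0. Dosing began day 1 on a qd×5 or q4d(2,6) schedule. Ara-C was given in sterile water, the n-butyl phosphate ester in 0.05 M pH 7.4 potassium phosphate buffer, and others as suspensions in 0.4% Tween 80/0.5% CMC/0.9% benzyl alcohol/0.9% saline. Mice were weighed on days 1 and 7; 7-day change given in g and %.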

[3] = test system: Mus musculus; assay: Antitumor activity against L1210 leukemia in mice (Average 7-day weight change) at the dose of 80 mg/kg
Outline: (§3)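 Male B6D2F1J mice in groups of five to nine were inoculated i.p. with 10^5 L1210 cells on day 0. Dosing began on day 1 on a qd×5 or q4d(2,6) schedule. The vehicle was sterile water, pH 7.4 0.05 M potassium phosphate buffer, or a saline suspension with 0.4% Tween 80, 0.5% CMC and 0.9% benzyl alcohol. Mice were weighed on days 1 and 7; read-out is average weight change per mouse.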

[4] = test system: Mus musculus; assay: Antitumor activity against L1210/ara-C leukemia in mice (Average 7-day weight change) at the dose of 640 mg/kg; outline: as §2
[5] = test system: Mus musculus; assay: Antitumor activity against L1210 leukemia in mice (Average weight per mouse on day 1.) at the dose of 160 mg/kg
Outline: (§4)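 Male B6D2F1J mice (5–9 per group) received 10^5 L1210 cells i.p. on day 0 and drug from day 1, given qd×5 or q4d(2,6). Vehicles were sterile water, 0.05 M potassium phosphate pH 7.4, or 0.4% Tween 80/0.5% CMC/0.9% benzyl alcohol/0.9% saline. Read-out is average body weight per mouse (g) on day 1.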

[6] = test system: Mus musculus; assay: Antitumor activity against L1210 leukemia in mice (Average 7-day weight change) at the dose of 640 mg/kg; outline: as §3
[7] = test system: Mus musculus; assay: Antitumor activity against L1210/ara-C leukemia in mice (Average 7-day weight change (%)) at the dose of 80 mg/kg
Outline: (§5)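 Male B6D2F1J mice (5–9 per group) were given 10^5 L1210/ara-C cells i.p. on day 0, with treatment from day 1 on qd×5 or q4d(2,6). Vehicles were sterile water, pH 7.4 0.05 M phosphate buffer, or a Tween 80/CMC/benzyl alcohol saline suspension. Weights were taken on days 1 and 7; change is expressed in g/mouse and as a percentage.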

[8] = test system: Mus musculus; assay: Antitumor activity against L1210 leukemia in mice (Average 7-day weight change) at the dose of 160 mg/kg
Outline: (§6)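 Male B6D2F1J mice, groups of five to nine, inoculated ip with 10^5 L1210 cells on day 0. Drug treatment started day 1 on qd×5 or q4d(2,6) schedule. Vehicles: ara-C in sterile water; the n-butyl phosphate ester in 0.05 M pH 7.4 potassium phosphate buffer; others as suspensions in 0.4% Tween 80/0.5% low-density CMC/0.9% benzyl alcohol/0.9% saline. Mice weighed days 1 and 7; 7-day weight change given as g/mouse and %.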

[9] = test system: Mus musculus; assay: Antitumor activity against L1210 leukemia in mice (Average 7-day weight change) at the dose of 320 mg/kg; outline: as §6
[10] = test system: B16; assay: Growth inhibition of B16 mouse melanoma cells in culture was determined; conditions: read-out: ID50 (the source's name)
Outline: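 B16 mouse melanoma monolayers in McCoy's 5A with 10% whole fetal calf serum, streptomycin and penicillin, 37 °C, 5% CO2. Drugs were dissolved in 0.05 M pH 7.4 potassium phosphate buffer or Me2SO and dosed at regularly spaced concentrations, generally 10^-7 to 10^-3 M. Cells were counted after 48 h; ID50 versus untreated controls was read from dose–response curves, triplicate.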

[11] = test system: Mus musculus; assay: Antitumor activity against L1210 leukemia in mice (Average 7-day weight change (%)) at the dose of 80 mg/kg; outline: as §6
[12] = test system: L1210; assay: Growth inhibition of cultured L1210 mouse leukemia cells was determined; conditions: read-out: ID50 (the source's name)
Outline: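 L1210 mouse leukemia cells in suspension in Eagle's MEM with 15% whole (non-dialyzed, non-heat-inactivated) fetal calf serum, antibiotics and 0.05 mM 2-mercaptoethanol, 37 °C, 5% CO2. Drugs in pH 7.4 phosphate buffer or Me2SO, generally 10^-7 to 10^-3 M. Coulter cell counts at 48 h; ID50 relative to untreated controls from dose–response curves, triplicate.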

[13] = test system: Mus musculus; assay: Antitumor activity against L1210 leukemia in mice (Average weight per mouse on day 1.) at the dose of 320 mg/kg; outline: as §4
[14] = test system: Mus musculus; assay: Antitumor activity against L1210/ara-C leukemia in mice (Average 7-day weight change (%)) at the dose of 320 mg/kg; outline: as §5
[15] = test system: Mus musculus; assay: Antitumor activity against L1210/ara-C leukemia in mice (Average 7-day weight change) at the dose of 160 mg/kg; outline: as §5
[16] = test system: Mus musculus; assay: Antitumor activity against L1210 leukemia in mice (Average 7-day weight change (%)) at the dose of 320 mg/kg; outline: as §6
[17] = test system: Mus musculus; assay: Antitumor activity against L1210 leukemia in mice (Percent increase in life span.) at the dose of 320 mg/kg
Outline: (§7)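 Male B6D2F1J mice, groups of 5–9, inoculated ip with 10^5 L1210 cells on day 0. Dosing starts day 1 on a qd×5 or q4d(2,6) schedule. Vehicles are sterile water, pH 7.4 0.05 M potassium phosphate buffer, or 0.4% Tween 80/0.5% CMC/0.9% benzyl alcohol/0.9% saline. %ILS = (T/C − 1)×100 from median survival. Weights taken days 1 and 7.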

[18] = test system: Mus musculus; assay: Antitumor activity against L1210/ara-C leukemia in mice (Average 7-day weight change) at the dose of 320 mg/kg; outline: as §5
[19] = test system: Mus musculus; assay: Antitumor activity against L1210/ara-C leukemia in mice (Average 7-day weight change (%)) at the dose of 640 mg/kg; outline: as §5
[20] = test system: Mus musculus; assay: Antitumor activity against L1210 leukemia in mice (Percent increase in life span.) at the dose of 80 mg/kg; conditions: L1210, dose 80 mg/kg; outline: as §7
[21] = test system: Mus musculus; assay: Antitumor activity against L1210/ara-C leukemia in mice (Percent increase in life span.) at the dose of 160 mg/kg; outline: as §1
[22] = test system: Mus musculus; assay: Antitumor activity against L1210/ara-C leukemia in mice (Percent increase in life span.) at the dose of 320 mg/kg; outline: as §1
[23] = test system: Mus musculus; assay: Antitumor activity against L1210 leukemia in mice (Average weight per mouse on day 1.) at the dose of 80 mg/kg; outline: as §4
[24] = test system: Mus musculus; assay: Antitumor activity against L1210/ara-C leukemia in mice (Percent increase in life span.) at the dose of 640 mg/kg; outline: as §1
[25] = test system: Mus musculus; assay: Antitumor activity against L1210 leukemia in mice (Percent increase in life span.) at the dose of 640 mg/kg; outline: as §7
[26] = test system: Mus musculus; assay: Antitumor activity against L1210/ara-C leukemia in mice (Average weight per mouse on day 1.) at the dose of 160 mg/kg; outline: as §2
[27] = test system: Mus musculus; assay: Antitumor activity against L1210 leukemia in mice (Average 7-day weight change (%)) at the dose of 160 mg/kg; outline: as §6
[28] = test system: Mus musculus; assay: Antitumor activity against L1210/ara-C leukemia in mice (Average 7-day weight change (%)) at the dose of 160 mg/kg; outline: as §5
[29] = test system: Mus musculus; assay: Antitumor activity against L1210 leukemia in mice (Average 7-day weight change (%)) at the dose of 640 mg/kg; outline: as §6
[30] = test system: Mus musculus; assay: Antitumor activity against L1210/ara-C leukemia in mice (Average weight per mouse on day 1.) at the dose of 640 mg/kg; outline: as §2
[31] = test system: Mus musculus; assay: Antitumor activity against L1210 leukemia in mice (Average weight per mouse on day 1.) at the dose of 640 mg/kg; outline: as §4
[32] = test system: Mus musculus; assay: Antitumor activity against L1210/ara-C leukemia in mice (Average weight per mouse on day 1.) at the dose of 80 mg/kg; outline: as §2
[33] = test system: Mus musculus; assay: Antitumor activity against L1210 leukemia in mice (Percent increase in life span.) at the dose of 160 mg/kg; outline: as §7
[34] = test system: Mus musculus; assay: Antitumor activity against L1210 leukemia in mice (Average weight per mouse on day 1.) at the dose of 180 mg/kg; outline: as §4
[35] = test system: Mus musculus; assay: Antitumor activity against L1210 leukemia in mice (Average weight per mouse on day 1.) at the dose of 240 mg/kg; outline: as §4
[36] = test system: Mus musculus; assay: Antitumor activity against L1210 leukemia in mice (Percent increase in life span.) at the dose of 180 mg/kg (mice surviving 20 or more days); outline: as §7
[37] = test system: Mus musculus; assay: Antitumor activity against L1210 leukemia in mice (Average 7-day weight change) at the dose of 240 mg/kg; outline: as §6
[38] = test system: Mus musculus; assay: Antitumor activity against L1210 leukemia in mice (Percent increase in life span.) at the dose of 240 mg/kg (mice surviving 20 or more days); outline: as §7
[39] = test system: Mus musculus; assay: Antitumor activity against L1210 leukemia in mice (Average 7-day weight change (%)) at the dose of 240 mg/kg; outline: as §6
[40] = test system: Mus musculus; assay: Antitumor activity against L1210 leukemia in mice (Average 7-day weight change) at the dose of 180 mg/kg; outline: as §6
[41] = test system: Mus musculus; assay: Antitumor activity against L1210 leukemia in mice (Average 7-day weight change (%)) at the dose of 180 mg/kg; outline: as §6

In the case of `CCCCOP(=O)(O)OC[C@H]1O[C@@H](n2ccc(N)nc2=O)[C@@H](O)[C@@H]1O`, the ILS at 80 mg/kg [1] was 0%, the Weight change [2] was 3 g mouse-1 and the Weight change [3] was 2.6 g mouse-1. The Weight change [4] was 0.2 g mouse-1, the Average weight [5] was 23.6 g mouse-1 and the Weight change [6] was 0.2 g mouse-1. For the same compound, the Weight change [7] was 13%, the Weight change [8] was 1 g mouse-1 and the Weight change [9] was 0.6 g mouse-1. For the same compound, the pIC50 [10] was 3.89, the Weight change [11] was 10% and the pIC50 [12] was 5.12. The Average weight [13] was 22.4 g mouse-1, the Weight change [14] was 5% and the Weight change [15] was 3.6 g mouse-1. The Weight change [16] was 3%, the ILS at 320 mg/kg [17] was 87% and the Weight change [18] was 1 g mouse-1. For the same compound, the Weight change [19] was 0%, the ILS at 80 mg/kg [20] was 37% and the ILS at 160 mg/kg [21] was 0%. It also gave an ILS at 320 mg/kg [22] of 0%, an Average weight [23] of 22 g mouse-1 and an ILS at 640 mg/kg [24] of -13%. For the same compound, the ILS at 640 mg/kg [25] was 87%, the Average weight [26] was 22.2 g mouse-1 and the Weight change [27] was 4%. The Weight change [28] was 16%, the Weight change [29] was 1% and the Average weight [30] was 22.6 g mouse-1. It also gave an Average weight [31] of 22.8 g mouse-1, an Average weight [32] of 23.4 g mouse-1 and an ILS at 160 mg/kg [33] of 50%.
With `CCCCCCCCCCCCCC(=O)O[C@H]1[C@@H]2Oc3nc(=N)ccn3[C@@H]2O[C@@H]1COP(=O)(O)OCCCC` the Average weight [34] was 23.2 g mouse-1, the Average weight [35] was 23.4 g mouse-1 and the ILS at 180 mg/kg [36] was 100%. The Weight change [37] was -4 g mouse-1, the ILS at 240 mg/kg [38] was 112% and the Weight change [39] was -17%. For the same compound, the Weight change [40] was -2.6 g mouse-1 and the Weight change [41] was -11%.
